Assay type in all cases: functional
The test system of experiment [1] is Morganella morganii. Briefly: In vitro minimum inhibitory concentration (MIC) against Morganella morganii A 15153 at 37 degrees C for 18 h. In outline:
(§1)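 Two-fold serial broth dilution in nutrient broth. Inoculum adjusted to 10^6 cfu/mL. Compounds tested from 0.0005 to 250 µg/mL.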

Experiment [2] concerns Enterobacter cloacae. Nature of the experiment: In vitro minimum inhibitory concentration (MIC) against Enterobacter cloacae A 9656 at 37 degrees C for 18 h.
Experiment [3] deals with Enterococcus faecium. Nature of the experiment: In vitro minimum inhibitory concentration (MIC) against Enterococcus faecium A 24885 at 37 degrees C for 18 h. In outline: as §1
The subject of experiment [4] is Staphylococcus aureus. Nature of the experiment: In vitro minimum inhibitory concentration (MIC) against Staphylococcus aureus Smith A 9537 at 37 degrees C for 18 hr. In short, it runs like this: as §1
The subject of experiment [5] is Pseudomonas aeruginosa. Briefly: In vitro minimum inhibitory concentration (MIC) against Pseudomonas aeruginosa A 9843 at 37 degree C for 18 h. In short, it runs like this: as §1
The test system of experiment [6] is Escherichia coli. Briefly: In vitro minimum inhibitory concentration (MIC) against Escherichia coli A 15119 at 37 degrees C for 18 h. In short, it runs like this: as §1
Experiment [7] deals with Serratia marcescens. Nature of the experiment: In vitro minimum inhibitory concentration (MIC) against Serratia marcescens A 20019 at 37 degrees C for 18 hr. In outline: as §1
In experiment [8] the test system is Enterococcus faecalis. Briefly: In vitro minimum inhibitory concentration (MIC) against Enterococcus faecalis A 9808 at 37 degrees C for 18 h. In short, it runs like this:
as §1

Experiment [9] deals with Klebsiella pneumoniae. Nature of the experiment: In vitro minimum inhibitory concentration (MIC) against Klebsiella pneumoniae A 9664 at 37 degrees C for 18 h. In short, it runs like this:
as §1

We go through 17 molecules from ChEMBL document CHEMBL1124759, “Fluoronaphthyridines and quinolones as antibacterial agents. 2. Synthesis and structure-activity relationships of new 1-tert-butyl 7-substituted derivatives” (J Med Chem, 1990).

≈ marks a conversion by molar mass, not a printed value.

As usually defined, the MIC is the least concentration at which growth counts as inhibited. Low values mean a more susceptible organism, high ones a less susceptible organism.

For the molecule `CNC1CCN(c2nc3c(cc2F)c(=O)c(C(=O)O)cn3C(C)(C)C)C1` (stereo not drawn), the MIC in experiment [1] worked out at 0.5 µg/mL (≈ 1.38 µM); in [2] it was 0.06 µg/mL (≈ 0.166 µM); in experiment [3], 8 µg/mL (≈ 22.1 µM); in experiment [4], 0.06 µg/mL (≈ 0.166 µM); in experiment [5] it was 2 µg/mL (≈ 5.52 µM); in [6] it was 0.06 µg/mL (≈ 0.166 µM). Also, the MIC in [7] turned out to be 1 µg/mL (≈ 2.76 µM); in experiment [8] it was 0.5 µg/mL (≈ 1.38 µM); in experiment [9], 0.13 µg/mL (≈ 0.359 µM).

As for `CC(C)(C)n1cc(C(=O)O)c(=O)c2cc(F)c(N3C[C@@H](N)[C@H](F)C3)nc21.CS(=O)(=O)O`, the minimum inhibitory concentration (MIC) in [1] was found to be 0.5 µg/mL; in experiment [2] it was 0.5 µg/mL; in experiment [3] it was 2 µg/mL; in experiment [4], 0.003 µg/mL; in [5] it was 2 µg/mL; in experiment [6], 0.5 µg/mL. The MIC in [7] was found to be 0.5 µg/mL; in [8], 0.25 µg/mL; in experiment [9], 0.5 µg/mL.

Turning to `CC(C)(C)n1cc(C(=O)O)c(=O)c2cc(F)c(N3CC4CCC3CN4)cc21` (stereo not drawn), the MIC in [1] was determined as 1 µg/mL (≈ 2.68 µM); in experiment [2], 0.25 µg/mL (≈ 0.669 µM); in experiment [3], 4 µg/mL (≈ 10.7 µM); in [4], 0.13 µg/mL (≈ 0.348 µM); in [5] it was 2 µg/mL (≈ 5.36 µM); in experiment [6] it was 0.5 µg/mL (≈ 1.34 µM). Besides, the MIC in experiment [7] worked out at 2 µg/mL (≈ 5.36 µM); in experiment [8] it was 1 µg/mL (≈ 2.68 µM); in experiment [9], 0.25 µg/mL (≈ 0.669 µM).

For the molecule `CN1C2CCC1CN(c1nc3c(cc1F)c(=O)c(C(=O)O)cn3C(C)(C)C)C2.CS(=O)(=O)O`, the MIC in experiment [1] was determined as 2 µg/mL; in experiment [2], 0.25 µg/mL; in experiment [3] it was 16 µg/mL; in [4], 0.25 µg/mL; in experiment [5], 4 µg/mL; in [6], 0.5 µg/mL. Besides, the MIC in [7] came out at 2 µg/mL; in [8], 2 µg/mL; in experiment [9], 0.1 µg/mL.

With `CC(C)(C)n1cc(C(=O)O)c(=O)c2cc(F)c(N3CC4CCC(C3)N4)nc21.CS(=O)(=O)O`, the minimal inhibitory concentration (MIC) in [1] stood at 0.5 µg/mL; in experiment [2], 0.25 µg/mL; in [3] it was 4 µg/mL; in [4], 0.06 µg/mL; in [5] it was 4 µg/mL; in [6], 0.13 µg/mL. Further, the MIC in experiment [7] came to 1 µg/mL; in experiment [8] it was 1 µg/mL; in experiment [9], 0.13 µg/mL.

As to `CC(C)(C)n1cc(C(=O)O)c(=O)c2cc(F)c(N3CC4CCC3CN4)nc21` (stereo not drawn), the MIC in experiment [1] was determined as 1 µg/mL (≈ 2.67 µM); in [2], 0.06 µg/mL (≈ 0.16 µM); in experiment [3], 2 µg/mL (≈ 5.34 µM); in [4], 0.03 µg/mL (≈ 0.0801 µM); in [5], 1 µg/mL (≈ 2.67 µM); in [6] it was 0.13 µg/mL (≈ 0.347 µM). Besides, the MIC is 1 µg/mL (≈ 2.67 µM) in experiment [7], 0.5 µg/mL (≈ 1.34 µM) in experiment [8] and 0.13 µg/mL (≈ 0.347 µM) in experiment [9].

As for `CC(C)(C)n1cc(C(=O)O)c(=O)c2cc(F)c(N3CCNC(CF)C3)cc21` (stereo not drawn), the minimum inhibitory concentration (MIC) in experiment [1] is 0.5 µg/mL (≈ 1.32 µM); in experiment [2], 0.13 µg/mL (≈ 0.343 µM); in experiment [3], 8 µg/mL (≈ 21.1 µM); in experiment [4], 0.13 µg/mL (≈ 0.343 µM); in [5], 4 µg/mL (≈ 10.5 µM); in [6] it was 0.25 µg/mL (≈ 0.659 µM). Besides, the MIC is 1 µg/mL (≈ 2.64 µM) in experiment [7], 2 µg/mL (≈ 5.27 µM) in experiment [8] and 0.13 µg/mL (≈ 0.343 µM) in experiment [9].

As for `CC(C)(C)n1cc(C(=O)O)c(=O)c2cc(F)c(N3C4CCC3CNC4)nc21.CS(=O)(=O)O`, the MIC in experiment [1] was 0.5 µg/mL; in [2], 0.25 µg/mL; in [3], 4 µg/mL; in experiment [4] it was 0.06 µg/mL; in experiment [5], 2 µg/mL; in [6], 0.06 µg/mL. Further, the MIC amounted to 0.5 µg/mL in experiment [7], 0.5 µg/mL in experiment [8] and 0.13 µg/mL in [9].

In the case of `CC1CN(c2nc3c(cc2F)c(=O)c(C(=O)O)cn3C(C)(C)C)CCN1C` (stereo not drawn), the minimal inhibitory concentration (MIC) stood at 1 µg/mL (≈ 2.66 µM) in experiment [1]; 0.06 µg/mL (≈ 0.159 µM) in [2]; 4 µg/mL (≈ 10.6 µM) in [3]; 0.13 µg/mL (≈ 0.345 µM) in [4]; 4 µg/mL (≈ 10.6 µM) in [5]; 0.03 µg/mL (≈ 0.0797 µM) in experiment [6]. Further, the MIC worked out at 1 µg/mL (≈ 2.66 µM) in experiment [7], 1 µg/mL (≈ 2.66 µM) in experiment [8] and 0.13 µg/mL (≈ 0.345 µM) in [9].

`CN(C)C1CCN(c2nc3c(cc2F)c(=O)c(C(=O)O)cn3C(C)(C)C)C1` (stereo not drawn): the minimum inhibitory concentration (MIC) in experiment [1] came to 0.5 µg/mL (≈ 1.33 µM); in experiment [2], 1 µg/mL (≈ 2.66 µM); in experiment [3], 8 µg/mL (≈ 21.3 µM); in [4] it was 0.03 µg/mL (≈ 0.0797 µM); in experiment [5], 1 µg/mL (≈ 2.66 µM); in [6], 0.25 µg/mL (≈ 0.664 µM). In addition, the MIC in [7] was 1 µg/mL (≈ 2.66 µM); in [8], 0.5 µg/mL (≈ 1.33 µM); in [9] it was 0.13 µg/mL (≈ 0.345 µM).

On to `CC[C@H]1CN(c2nc3c(cc2F)c(=O)c(C(=O)O)cn3C(C)(C)C)C[C@@H]1N.CS(=O)(=O)O`, for which the MIC in [1] amounted to 0.25 µg/mL; in experiment [2] it was 0.03 µg/mL; in experiment [3], 2 µg/mL; in [4], 0.015 µg/mL; in [5], 1 µg/mL; in experiment [6] it was 0.03 µg/mL. Moreover, the MIC in experiment [7] was 0.25 µg/mL; in experiment [8], 0.13 µg/mL; in experiment [9], 0.06 µg/mL.

As for `CC(C)(C)n1cc(C(=O)O)c(=O)c2cc(F)c(N3CCC(CN)C3)cc21` (stereo not drawn), the minimum inhibitory concentration (MIC) in experiment [1] was determined as 2 µg/mL (≈ 5.53 µM); in experiment [2], 0.25 µg/mL (≈ 0.692 µM); in experiment [3], 0.5 µg/mL (≈ 1.38 µM); in experiment [4], 0.03 µg/mL (≈ 0.083 µM); in [5], 0.5 µg/mL (≈ 1.38 µM); in experiment [6], 0.25 µg/mL (≈ 0.692 µM). Besides, the MIC in experiment [7] turned out to be 2 µg/mL (≈ 5.53 µM); in experiment [8], 0.25 µg/mL (≈ 0.692 µM); in experiment [9], 0.25 µg/mL (≈ 0.692 µM).

For the molecule `CC(C)(C)n1cc(C(=O)O)c(=O)c2cc(F)c(N3CCC(CN)C3)nc21` (stereo not drawn), the minimal inhibitory concentration (MIC) worked out at 1 µg/mL (≈ 2.76 µM) in experiment [1]; 0.5 µg/mL (≈ 1.38 µM) in experiment [2]; 2 µg/mL (≈ 5.52 µM) in experiment [3]; 0.03 µg/mL (≈ 0.0828 µM) in experiment [4]; 1 µg/mL (≈ 2.76 µM) in experiment [5]; 0.5 µg/mL (≈ 1.38 µM) in experiment [6]. For the same molecule, the values for the MIC in experiment [7], in [8] and in experiment [9] were 2 µg/mL (≈ 5.52 µM), 0.25 µg/mL (≈ 0.69 µM) and 0.25 µg/mL (≈ 0.69 µM), respectively.

As to `CCNCC1CCN(c2cc3c(cc2F)c(=O)c(C(=O)O)cn3C(C)(C)C)C1` (stereo not drawn), the minimum inhibitory concentration (MIC) in experiment [1] was 2 µg/mL (≈ 5.14 µM); in experiment [2], 0.5 µg/mL (≈ 1.28 µM); in experiment [3], 4 µg/mL (≈ 10.3 µM); in experiment [4], 0.06 µg/mL (≈ 0.154 µM); in experiment [5], 8 µg/mL (≈ 20.5 µM); in experiment [6] it was 0.25 µg/mL (≈ 0.642 µM). For the same molecule, the results for the minimum inhibitory concentration (MIC) in [7], in [8] and in [9] were 8 µg/mL (≈ 20.5 µM), 0.5 µg/mL (≈ 1.28 µM) and 1 µg/mL (≈ 2.57 µM), respectively.

On to `CC(C)(C)n1cc(C(=O)O)c(=O)c2cc(F)c(N3CCNC(c4ccccc4)C3)nc21.CS(=O)(=O)O` (stereo not drawn), for which the minimum inhibitory concentration (MIC) in experiment [1] came out at 1 µg/mL; in experiment [2], 0.06 µg/mL; in [3], 8 µg/mL; in experiment [4], 0.03 µg/mL; in [5] it was 4 µg/mL; in experiment [6], 0.06 µg/mL. The MIC amounted to 2 µg/mL in experiment [7], 1 µg/mL in [8] and 0.06 µg/mL in [9].

In the case of `CC(C)(C)n1cc(C(=O)O)c(=O)c2cc(F)c(N3CCNC(c4ccccc4)C3)cc21.CS(=O)(=O)O` (stereo not drawn), the MIC in [1] worked out at 0.5 µg/mL; in [2] it was 0.13 µg/mL; in experiment [3], 4 µg/mL; in [4], 0.06 µg/mL; in [5], 1 µg/mL; in experiment [6], 0.06 µg/mL. Further, the results for the minimum inhibitory concentration (MIC) in experiment [7], in experiment [8] and in experiment [9] were 2 µg/mL, 0.5 µg/mL and 0.25 µg/mL, respectively.

Take `CC[C@H]1CN(c2nc3c(cc2F)c(=O)c(C(=O)O)cn3C(C)(C)C)C[C@H]1N.Cl`: the minimal inhibitory concentration (MIC) in experiment [1] was found to be 0.5 µg/mL; in [2], 0.06 µg/mL; in experiment [3] it was 2 µg/mL; in experiment [4], 0.015 µg/mL; in [5] it was 1 µg/mL; in experiment [6], 0.13 µg/mL. Further, the MIC in experiment [7] was 0.5 µg/mL; in experiment [8], 0.25 µg/mL; in [9], 0.13 µg/mL.
